This passage reports MIC, Activity and CC50 results from ChEMBL document CHEMBL2396649, “Synthesis and antibacterial activity of novel phosphonium salts on the basis of pyridoxine” (Bioorg Med Chem, 2013).

Series [1] concerns Staphylococcus aureus. As to the kind of experiment: Antibacterial activity against Staphylococcus aureus assessed as growth inhibition after 18 to 24 hrs. In kind it is functional. The essentials: (§1)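 Clinical isolates from a regional epidemiology institute. Broth microdilution: inoculum 5 × 10⁵ CFU/ml in Müller-Hinton broth (pH 7.3) with serial concentrations of salts, incubated at 35 °C for 18–24 h. MIC taken as lowest concentration with no detectable bacterial growth.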

A further series deals with Klebsiella pneumoniae. As to the kind of experiment: Antibacterial activity against Klebsiella pneumoniae assessed as growth inhibition after 18 to 24 hrs. The series is classed as functional. The method, boiled down:
as §1

In series [2] the test system is Staphylococcus epidermidis. As to the kind of experiment: Antibacterial activity against Staphylococcus epidermidis assessed as growth inhibition after 18 to 24 hrs. The series is classed as functional. The essentials:
as §1

The next series relates to Proteus. Description: Antibacterial activity against Proteus spp. assessed as growth inhibition after 18 to 24 hrs. In kind it is functional. The essentials: as §1
The test system of series [3] is Staphylococcus aureus. As to the kind of experiment: Antibacterial activity against Staphylococcus aureus 25923 assessed as DNA migration out of cells at 10 ug/ml after 1 hr by SYBR green staining-based fluorescent microscopic analysis. The series is classed as functional, organism-based. The essentials: (§2)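 S. aureus 25923 pre-grown on blood agar at 37 °C, cultured overnight in Müller-Hinton broth (pH 7.3), pelleted and resuspended in PBS. After treatment, cells centrifuged 3000 g 15 min, washed twice in PBS, embedded in agarose microgels, lysed, stained with SYBR Green I and imaged by fluorescence microscopy.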

The test system of series [4] is Staphylococcus aureus. Description: Antibacterial activity against Staphylococcus aureus 25923 assessed as DNA fragmentation at 10 ug/ml after 1 hr by SYBR green staining-based fluorescent microscopic analysis. In kind it is functional, organism-based. The method, boiled down:
as §2

Series [5] has as its system Staphylococcus aureus. Description: Antibacterial activity against Staphylococcus aureus 25923 assessed as decrease in zeta potential of plasmid DNA at 0.01 mg/ml after 1 hr by light scatterning method (reference value: -50.7 +/- 1 mV). The series is classed as functional.
In series [6] the test system is Staphylococcus aureus. Description: Antibacterial activity against Staphylococcus aureus 25923 assessed as increase in hydrodynamic diameter of plasmid DNA at 0.01 mg/ml after 1 hr by light scatterning method (reference value: 360.7 +/- 18 nm). In kind it is functional.
Series [7] deals with Staphylococcus aureus. Description: Antibacterial activity against Staphylococcus aureus 25923 assessed as decrease in zeta potential of plasmid DNA at 0.1 mg/ml after 1 hr by light scatterning method (reference value: -50.7 +/- 1 mV). The series is classed as functional.
The nature of series [8]: Cytotoxicity against human skin fibroblasts after 72 hrs by MTT assay. The arrangement: species or system Skin fibroblast. The method, boiled down: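 Human skin fibroblasts seeded at 3000 cells/well, attached overnight, then exposed to salt solutions (1 µg/ml–1 mg/ml) for 72 h at 37 °C, 5% CO₂. Cells washed with fresh medium and subjected to MTT assay; reduced product read at 550 nm. CC50 derived.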

For series [9], the system named is Staphylococcus aureus. Description: Antibacterial activity against Staphylococcus aureus 25923 assessed as increase in polydispersity index of plasmid DNA at 0.01 mg/ml after 1 hr by light scatterning method (reference value: 0.425 no unit). The series is classed as functional.
Series [10] has as its system Staphylococcus aureus. Description: Antibacterial activity against Staphylococcus aureus 25923 assessed as increase in polydispersity index of plasmid DNA at 0.1 mg/ml after 1 hr by light scatterning method (reference value: 0.425 no unit). The series is classed as functional.
In series [11] the test system is Staphylococcus aureus. Description: Antibacterial activity against Staphylococcus aureus 25923 assessed as partial DNA fragmentation at 0.01 to 10 mg/ml after 1 hr by agarose gel electrophoresis method.
Series [12] has as its system Staphylococcus aureus. As to the kind of experiment: Antibacterial activity against Staphylococcus aureus 25923 assessed as increase in hydrodynamic diameter of plasmid DNA at 0.1 mg/ml after 1 hr by light scatterning method (reference value: 360.7 +/- 18 nm). In kind it is functional.

≈ marks a conversion by molar mass, not a printed value. Calls of active or inactive are those of the source. No cut-off for these calls is given here.

Turning to `Cl.OCc1nc(C[P+](c2ccccc2)(c2ccccc2)c2ccccc2)c(O)c(CO)c1CO.[Cl-]`, the MIC (in the series on Staphylococcus aureus [1]; in the series on Klebsiella pneumoniae; in series [2]; with Proteus) was above 1000 µg/mL throughout.

Turning to `CC1(C)OCc2c(C[P+](c3ccccc3)(c3ccccc3)c3ccccc3)cnc(C[P+](c3ccccc3)(c3ccccc3)c3ccccc3)c2O1.[Cl-].[Cl-]`, the MIC in the series with Staphylococcus aureus [1] was 62.5 µg/mL; in the series on Klebsiella pneumoniae it was above 1000 µg/mL; in [2], 50 µg/mL; with Proteus, above 1000 µg/mL.

As to `Cc1ncc(C[P+](c2ccccc2)(c2ccccc2)c2ccccc2)c2c1OC(C)(C)OC2.[Cl-]`, the minimum inhibitory concentration (MIC) was 1000 µg/mL with Staphylococcus aureus [1], above 1000 µg/mL in the series with Klebsiella pneumoniae, 1000 µg/mL in series [2] and above 1000 µg/mL in the series with Proteus.

For the compound `Cl.OCc1c(C[P+](c2ccccc2)(c2ccccc2)c2ccccc2)cnc(C[P+](c2ccccc2)(c2ccccc2)c2ccccc2)c1O.[Cl-].[Cl-]`, the minimal inhibitory concentration (MIC) was 250 µg/mL in the series on Staphylococcus aureus [1], above 1000 µg/mL in the series with Klebsiella pneumoniae, 250 µg/mL in [2] and above 1000 µg/mL with Proteus.

On to `CC1(C)OCc2c(C[P+](c3ccccc3)(c3ccccc3)c3ccccc3)c(C[P+](c3ccccc3)(c3ccccc3)c3ccccc3)nc(C[P+](c3ccccc3)(c3ccccc3)c3ccccc3)c2O1.[Cl-].[Cl-].[Cl-]`, for which the minimal inhibitory concentration (MIC) in the series with Staphylococcus aureus [1] is 50 µg/mL; in the series with Klebsiella pneumoniae it was above 1000 µg/mL; in series [2], 50 µg/mL; in the series with Proteus, above 1000 µg/mL.

Turning to `CC1(C)OCc2c(CO)c(CO)nc(C[P+](c3ccccc3)(c3ccccc3)c3ccccc3)c2O1.[Cl-]`, the MIC (in the series with Staphylococcus aureus [1]; with Klebsiella pneumoniae; in series [2]; with Proteus) was above 1000 µg/mL throughout.

As to `Cc1nc(C[P+](c2ccccc2)(c2ccccc2)c2ccccc2)c(C[P+](c2ccccc2)(c2ccccc2)c2ccccc2)c2c1OC(C)(C)OC2.[Cl-].[Cl-]`, the result in the series with Staphylococcus aureus [3], in the series with Staphylococcus aureus [4] and with Staphylococcus aureus [11] was Active. For the same compound, the Activity was -46.6 mV in the series with Staphylococcus aureus [5]; 500.9 nm with Staphylococcus aureus [6]; -35.2 mV in the series with Staphylococcus aureus [7]; 0.717 with Staphylococcus aureus [9]; 0.844 in the series with Staphylococcus aureus [10]; 452.3 nm in the series on Staphylococcus aureus [12]. The same compound came in with a cytotoxic concentration (CC50) at 72 h in [8] of 160 µg/mL. For the same compound, the minimal inhibitory concentration (MIC) with Staphylococcus aureus [1] is 5 µg/mL; in the series with Klebsiella pneumoniae it was above 1000 µg/mL; in series [2] it was 5 µg/mL; with Proteus it was above 1000 µg/mL.

Take `Cc1nc(C[P+](c2ccccc2)(c2ccccc2)c2ccccc2)c(C[P+](c2ccccc2)(c2ccccc2)c2ccccc2)c(CO)c1O`: the minimal inhibitory concentration (MIC) is 1000 µg/mL in the series on Staphylococcus aureus [1], above 1000 µg/mL in the series on Klebsiella pneumoniae, 1000 µg/mL in [2] and above 1000 µg/mL in the series on Proteus.

With `Cc1nc(C[P+](c2ccccc2)(c2ccccc2)c2ccccc2)c(CO)c(CO)c1O.Cl.[Cl-]`, the minimum inhibitory concentration (MIC) is 1000 µg/mL in the series on Staphylococcus aureus [1], above 1000 µg/mL in the series with Klebsiella pneumoniae, 1000 µg/mL in series [2] and above 1000 µg/mL in the series on Proteus.

Regarding `Cl.OCc1c(O)c(C[P+](c2ccccc2)(c2ccccc2)c2ccccc2)nc(C[P+](c2ccccc2)(c2ccccc2)c2ccccc2)c1C[P+](c1ccccc1)(c1ccccc1)c1ccccc1.[Cl-].[Cl-].[Cl-]`, the MIC was 500 µg/mL with Staphylococcus aureus [1], above 1000 µg/mL in the series with Klebsiella pneumoniae, 500 µg/mL in series [2] and above 1000 µg/mL with Proteus.

Consider `CN[C@H](CC(C)C)C(=O)N[C@H]1C(=O)N[C@@H](CC(N)=O)C(=O)N[C@H]2C(=O)N[C@H]3C(=O)N[C@H](C(=O)N[C@H](C(=O)O)c4cc(O)cc(O)c4-c4cc3ccc4O)[C@H](O)c3ccc(c(Cl)c3)Oc3cc2cc(c3O[C@@H]2O[C@H](CO)[C@@H](O)[C@H](O)[C@H]2O[C@H]2C[C@](C)(N)[C@H](O)[C@H](C)O2)Oc2ccc(cc2Cl)[C@H]1O` [VANCOMYCIN], for which the minimum inhibitory concentration (MIC) with Staphylococcus aureus [1] was 2.5 µg/mL (≈ 1.73 µM); in the series on Klebsiella pneumoniae it was above 1000 µg/mL; in [2] it was 2.5 µg/mL (≈ 1.73 µM); with Proteus, above 1000 µg/mL.

Consider `Cc1ncc(C[P+](c2ccccc2)(c2ccccc2)c2ccccc2)c(CO)c1O.Cl.[Cl-]`, for which the MIC with Staphylococcus aureus [1] was 1000 µg/mL; in the series with Klebsiella pneumoniae it was above 1000 µg/mL; in series [2], 1000 µg/mL; in the series on Proteus it was above 1000 µg/mL.

Regarding `CC(=O)Oc1c(C)nc(C[P+](c2ccccc2)(c2ccccc2)c2ccccc2)c2c1COC(C)(C)OC2.[Cl-]`, the MIC with Staphylococcus aureus [1] was 100 µg/mL; in the series on Klebsiella pneumoniae it was above 1000 µg/mL; in series [2], 100 µg/mL; with Proteus, above 1000 µg/mL.

`Cc1nc(CO)c(C[P+](c2ccccc2)(c2ccccc2)c2ccccc2)c(CO)c1O.Cl.[Cl-]`: the minimum inhibitory concentration (MIC) with Staphylococcus aureus [1] is 1000 µg/mL; in the series with Klebsiella pneumoniae, above 1000 µg/mL; in [2], 1000 µg/mL; in the series with Proteus, above 1000 µg/mL.
